Measurements as given in ChEMBL document CHEMBL4431376, “CZ415, a Highly Selective mTOR Inhibitor Showing in Vivo Efficacy in a Collagen Induced Arthritis Model” (ACS Med Chem Lett, 2016).
In brackets after ≈: the same amount, converted by molar mass.

Legend:
[1] = Plasma clearance in Sprague-Dawley rat at 1 mg/kg, iv as bolus dose or 3 mg/kg, po administered through gavage measured up to 8 hrs by LC-MS/MS analysis relative to liver blood flow; assay type: ADME, organism-based; details: in vivo
Summary of the method: (§1)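 Rats (n = 3 per route) given a 1 mg/kg intravenous bolus or 3 mg/kg as an oral solution. Vehicle was 5% DMSO/95% (10% Kleptose). Plasma concentration was followed over time to derive PK parameters and oral bioavailability. Clearance was also expressed relative to liver blood flow.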

Mus musculus [2] = species: Mus musculus; assay: animal or person; details: C57BL/6J
[3] = Intrinsic clearance in pooled cryopreserved human hepatocytes at 1 uM incubated up to 90 mins by LC-MS/MS analysis; assay type: ADME, cell-based, Hepatocyte; details: 1.5 h
Summary of the method: (§2)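 Metabolic stability was assessed in liver microsomes (rat, dog, human) and hepatocytes (dog, human). Intrinsic clearance was calculated as μL/min/g liver.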

[4] = Intrinsic clearance in pooled cryopreserved dog hepatocytes at 1 uM incubated up to 90 mins by LC-MS/MS analysis; assay type: ADME, cell-based, Canis lupus familiaris, Hepatocyte; details: 1.5 h; summary of the method: as §2
[5] = Cmax in DBA/1 OlaHsd mouse immunized with bovine type2 collagen in Freund's complete adjuvant at 10 mg/kg, po bid administered starting on day 22 post immunization measured on day 31 post immunization; assay type: ADME, organism-based; set-up: dose 10 mg/kg, route oral; details: in vivo
Summary of the method: (§3)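 Blood drug levels were measured on study day 31 in CIA mice dosed at 10 mg/kg PO bid (n = 10), with vehicle 5% DMSO/95% (10% kleptose). AUC and Cmax were derived from these levels. Time above EC50 was judged against the human whole-blood IFNγ assay EC50 and the anti-CD3 mouse PK/PD EC50.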

[6] = Blood clearance in Sprague-Dawley rat at 1 mg/kg, iv as bolus dose or 3 mg/kg, po administered through gavage measured up to 8 hrs by LC-MS/MS analysis; assay type: ADME, organism-based; details: whole blood; summary of the method: as §1
Cytochrome P450 2C8 = molecular target: T1, Cytochrome P450 2C8 (Homo sapiens, UniProt P10632); assay: Inhibition of CYP2C8 in human liver microsomes; assay type: ADME
T1 sequence (P10632 whole entry): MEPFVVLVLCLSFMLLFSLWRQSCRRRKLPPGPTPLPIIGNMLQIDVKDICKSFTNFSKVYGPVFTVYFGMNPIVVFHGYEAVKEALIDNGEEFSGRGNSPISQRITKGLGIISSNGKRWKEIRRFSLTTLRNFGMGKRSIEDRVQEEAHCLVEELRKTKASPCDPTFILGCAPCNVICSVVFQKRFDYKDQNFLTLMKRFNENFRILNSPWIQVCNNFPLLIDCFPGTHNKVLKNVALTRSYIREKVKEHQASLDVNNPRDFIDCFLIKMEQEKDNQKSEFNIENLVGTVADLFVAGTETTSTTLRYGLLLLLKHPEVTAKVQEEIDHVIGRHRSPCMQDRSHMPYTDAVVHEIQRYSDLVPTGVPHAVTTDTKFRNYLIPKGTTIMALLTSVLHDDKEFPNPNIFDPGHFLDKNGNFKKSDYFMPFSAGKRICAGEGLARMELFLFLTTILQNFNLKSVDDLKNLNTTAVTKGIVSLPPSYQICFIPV

[7] = Solubility of compound in fed state simulated intestinal fluid; assay type: physicochemical
Summary of the method: (§4)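 logD measured at pH 7.4. Kinetic solubility measured by CLND. Solubility also measured in FaSSIF and FeSSIF biorelevant media.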

[8] = Cmax in Sprague-Dawley rat at 3 mg/kg, po administered through gavage by LC-MS/MS analysis; assay type: ADME, organism-based; set-up: dose 3 mg/kg, route oral; details: in vivo; summary of the method: as §1
[9] = Solubility of compound in fasted state simulated intestinal fluid; assay type: physicochemical; summary of the method: as §4
Mus musculus [10] = assay: Anti-inflammatory activity in DBA/1 OlaHsd mouse immunized with bovine type2 collagen in Freund's complete adjuvant assessed as reduction in AUC of clinical arthritis score at 10 mg/kg, po bid administered starting on day 22 post immunization until day 33 post immunization relative to control; assay type: functional; set-up: scale not given: the % may be the effect or the level left; details: in the assay text read “until day 34 post immunization” for “until day 33 post immunization”
Summary of the method: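 Semiestablished CIA design. Mice received bovine type II collagen at day 0 with a boost at day 21. Dosing at 10 mg/kg PO bid ran from day 22 to day 34, in 5% DMSO/95% (10% kleptose), n = 10 per group; normal controls n = 4. Paws were scored daily for erythema and swelling (0–5), summarized as AUC. Body weight was tracked over time.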

Cytochrome P450 3A4 [11] = molecular target: T2, Cytochrome P450 3A4 (Homo sapiens, UniProt P08684); assay: Inhibition of CYP3A4 in human liver microsomes; assay type: ADME
T2 sequence (P08684 whole entry): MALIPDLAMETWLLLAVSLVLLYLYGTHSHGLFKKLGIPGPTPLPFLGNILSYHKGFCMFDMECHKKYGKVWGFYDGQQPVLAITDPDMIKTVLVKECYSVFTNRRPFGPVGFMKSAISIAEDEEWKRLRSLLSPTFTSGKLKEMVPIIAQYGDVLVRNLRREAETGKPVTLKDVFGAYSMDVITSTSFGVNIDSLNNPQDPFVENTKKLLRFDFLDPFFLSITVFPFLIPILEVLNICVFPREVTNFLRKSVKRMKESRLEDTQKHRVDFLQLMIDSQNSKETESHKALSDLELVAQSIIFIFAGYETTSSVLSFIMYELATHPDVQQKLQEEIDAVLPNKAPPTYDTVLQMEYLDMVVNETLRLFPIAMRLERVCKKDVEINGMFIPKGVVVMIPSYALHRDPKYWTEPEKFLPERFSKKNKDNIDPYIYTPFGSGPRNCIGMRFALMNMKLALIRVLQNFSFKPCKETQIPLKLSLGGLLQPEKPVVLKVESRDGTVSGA

[12] = Oral bioavailability in Sprague-Dawley rat at 3 mg/kg administered through gavage measured up to 8 hrs by LC-MS/MS analysis; assay type: ADME, organism-based; details: in vivo; summary of the method: as §1
Mus musculus [13] = assay: Time duration for free plasma concentration stays above invivo EC50 in DBA/1 OlaHsd mouse immunized with bovine type2 collagen in Freund's complete adjuvant at 10 mg/kg, po bid administered starting on day 22 post immunization measured on day 31 post immunization; assay type: ADME, organism-based; details: in vivo; summary of the method: as §3
Cytochrome P450 3A4 [14] = molecular target: T2, Cytochrome P450 3A4; assay: Time-dependent inhibition of CYP3A4 in human liver microsomes at 50 uM; assay type: ADME
Summary of the method: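 CYP3A4 induction tested at 10 μM. Time-dependent inhibition of CYP3A4 tested at up to 50 μM.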

[15] = Intrinsic clearance in pooled dog liver microsomes at 1 uM incubated up to 40 mins in presence of NADPH by LC-MS/MS analysis; assay type: ADME, Canis lupus familiaris, Microsome; summary of the method: as §2
[16] = Mutagenicity in Salmonella typhimurium by Ames test; assay type: toxicity; details: salmonella enterica subsp. enterica serovar typhimurium
[17] = AUC in DBA/1 OlaHsd mouse immunized with bovine type2 collagen in Freund's complete adjuvant at 10 mg/kg, po bid administered starting on day 22 post immunization measured on day 31 post immunization; assay type: ADME, organism-based; details: in vivo; summary of the method: as §3
Lymphoma cell line [18] = assay: Genotoxicity in mouse lymphoma cells in presence of rat liver S9 fraction; assay type: toxicity, cell-based
[19] = Mean residence time in Sprague-Dawley rat at 1 mg/kg, iv as bolus dose or 3 mg/kg, po administered through gavage by LC-MS/MS analysis; assay type: ADME, organism-based; details: in vivo; summary of the method: as §1
[20] = Protein binding in mouse plasma; assay type: ADME, cell-free; details: read-out: PPB (converted)
Summary of the method: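 Plasma protein binding was determined in rat, mouse and human plasma, expressed as % bound.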

Lymphoma cell line [21] = assay: Genotoxicity in mouse lymphoma cells in absence of rat liver S9 fraction; assay type: toxicity, cell-based

What does the source list for `CCNC(=O)Nc1ccc(-c2nc(N3CCOC[C@@H]3C)c3c(n2)C(C)(C)S(=O)(=O)C3)cc1`?
CL [1]: 45%; EC50 (Mus musculus [2]): 220 nM; CLH [3]: <= 0.5 microL/min/g; CLH [4]: < 0.8 µL/min/g; Cmax [5]: 1700 nM; clearance [6]: 41 mL/min/kg; inhibition (INH) (Cytochrome P450 2C8): Not Active; solubility [7]: 60.1 µg/mL (≈ 131 µM); Cmax [8]: 430 nM; solubility [9]: 11.1 µg/mL (≈ 24.2 µM); Activity (Mus musculus [10]): 59%; inhibition (INH) (Cytochrome P450 3A4 [11]): Not Active; bioavailability [12]: 44%; Time (Mus musculus [13]): <= 8 hr; TDI (Cytochrome P450 3A4 [14]): Not Active; CLH [15]: < 1.1 µL/min/g; Activity [16]: Non-Toxic; AUC [17]: 14 µM·h; Activity (Lymphoma cell line [18]): Non-Toxic; MRT [19]: 1.1 h; fraction unbound [20]: 0.11; Activity (Lymphoma cell line [21]): Non-Toxic
